Results: PMC11190929 (ACS Omega, 2024)

Columns and labels:
MARK4 [1] = molecular target: T1, MARK4 (Homo sapiens, UniProt Q96L34); test: Fluorescence binding studies; settings: for KSV: Stern-Volmer
T1 sequence (Q96L34 59-368): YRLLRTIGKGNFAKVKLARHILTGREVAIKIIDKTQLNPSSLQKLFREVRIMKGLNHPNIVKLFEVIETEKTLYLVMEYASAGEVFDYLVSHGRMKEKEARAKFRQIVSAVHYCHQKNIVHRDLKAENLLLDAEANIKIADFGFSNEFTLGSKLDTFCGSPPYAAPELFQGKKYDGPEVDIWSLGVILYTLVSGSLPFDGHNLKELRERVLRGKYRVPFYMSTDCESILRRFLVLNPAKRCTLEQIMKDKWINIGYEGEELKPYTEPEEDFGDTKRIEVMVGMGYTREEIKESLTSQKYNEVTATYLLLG
How it was run: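 Intrinsic fluorescence of recombinant MARK4 (4 μM) titrated with test compound at 0–15 μM. Excitation 280 nm, emission 300–400 nm, slit 10 nm, medium response. Quenching data fitted to the Stern–Volmer and modified Stern–Volmer equations to give binding constant Ka and number of binding sites n.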

C3A cells [2] = test: Transwell cell migration assay, C3A; format: cell-based, human; settings: 1/2 IC50, 24 h, vs vehicle control
How it was run: (§1)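 Serum-starved cells treated with test compound or vehicle for 24 h, then 50 × 10^3 cells/well placed in serum-free medium in the upper Boyden chamber (8.0 μm PET membrane). Lower chamber held complete medium with 10% FBS. Next day, non-migrated cells were swabbed off. Migrated cells were methanol-fixed, stained with 0.4% crystal violet in 25% methanol, and counted in 4–5 random fields.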

SNU-475 cells [3] = test: Annexin-V/PI staining; format: cell-based, human; settings: SNU-475, annexin-V/PI
How it was run: (§2)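 Cells were exposed to test compound or vehicle for 72 h, then trypsinized and washed 2–3 times in sterile PBS. They were stained with PI and Cy5-labelled annexin-V and analysed by flow cytometry. Positive cells were quantified from n = 3 biological replicates, with a t test against vehicle.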

[4] = tested on: tau phosphorylation in SH-SY5Y cells; test: Tau-phosphorylation assay; format: cell-based, human; settings: compound at its enzyme IC50 concentration, 24 h
How it was run: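 SH-SY5Y neuroblastoma cells kept in 1:1 Eagle's MEM/F12 and plated in six-well plates, then incubated with test compound for 24 h. Cells were trypsinized, fixed and rinsed, then labelled with an anti-phospho-tau primary and an Alexa-647 conjugated secondary antibody. After washing and resuspension in FACS buffer, cells were analysed by flow cytometry.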

C3A cells [5] = test: Cell viability; format: cell-based; settings: Homo sapiens, 72 h, read-out: IC50 (cell viability)
How it was run: (§3)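 Cells grown in Eagle's MEM with 10% FBS and 1% penicillin/streptomycin, seeded at 2000–3000 cells/well and left overnight. Treated with test compound 0–200 μM for 48–72 h. PrestoBlue HS (resazurin) added for about 45 min, fluorescence read at 560/590 nm. Percent viability relative to vehicle control plotted against dose.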

HEK293 cells = test: Cytotoxicity on noncancerous HEK293 cells; format: cell-based, human; settings: up to 200 μM
How it was run: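 HEK293 cells in RPMI 1640 medium, seeded at 2000–3000 cells/well and allowed to grow overnight. Exposed to test compound over 0–200 μM for 48–72 h. Resazurin-based PrestoBlue HS reagent applied about 45 min, fluorescence measured at excitation 560/emission 590 nm. Viability expressed as percent of vehicle control across doses.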

MARK4 [6] = molecular target: T1, MARK4; test: ATPase enzyme inhibition assay; format: biochemical; settings: for ATPase activity of MARK4: in the presence of compound
How it was run: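 MARK4 (residues 59–368), expressed in E. coli M15 and purified, at 6 μM with 20 μM ATP in 20 mM Tris pH 8.0. Incubated with test compound (0–120 μM) at 25 °C for 10–15 min. Phosphate detected with Biomol Green malachite-green reagent, absorbance 620 nm. IC50 computed with an online calculator.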

SNU-475 cells [7] = test: Cell viability; format: cell-based; settings: Homo sapiens, SNU-475, 72 h, read-out: IC50 (cell viability)
How it was run: as §3

SNU-475 cells [8] = test: Transwell cell migration assay, SNU-475; format: cell-based, human; settings: SNU-475, 1/2 IC50, 24 h, vs vehicle control
How it was run: as §1

C3A cells [9] = test: Annexin-V/PI staining; format: cell-based, human
How it was run: as §2

[10] = fluorescence quenching, modified Stern-Volmer

Kd (MARK4 [1]) [µM] | KSV (MARK4 [1]; fluorescence quenching) | n (number of binding sites) (MARK4 [1]; [10]) | ATPase activity of MARK4 (MARK4 [6]) | Compound | other results
0.0375 | 0.8 × 10^5 M^–1 | 1.517 |  | COc1ccc2c(c1)NC(=O)/C2=N\NC(=O)c1ccc(O)c(OC)c1 [VI-13, (Z)-4-Hydroxy-3-methoxy-N′-(6-methoxy-2-oxoindolin-3-ylidene)benzohydrazide] | 
6.76 | 1.0 × 10^5 M^–1 | 1.047 | decreased considerably | COc1cc(C(=O)N/N=C2\C(=O)Nc3c(Cl)cccc32)ccc1O [VI-9, (Z)-N′-(7-Chloro-2-oxoindolin-3-ylidene)-4-hydroxy-3-methoxybenzohydrazide] | Cell migration (C3A cells [2]): significantly decreased the migration; Apoptosis induction (SNU-475 cells [3]): strongly promote early apoptosis; Tau phosphorylation [4]: decreased the tau phosphorylation; IC50 (C3A cells [5]): 6.96 µM; Cytotoxicity on noncancerous HEK293 cells (HEK293 cells): did not exhibit cytotoxicity; IC50 (MARK4 [6]): 7.16 µM; IC50 (SNU-475 cells [7]): 4.35 µM; Cell migration (SNU-475 cells [8]): significantly decreased the migration; Apoptosis induction (C3A cells [9]): strongly promote early apoptosis
40 | 1.0 × 10^5 M^–1 | 0.8404 | decreased considerably | COc1cc(C(=O)N/N=C2\C(=O)Nc3c(C)cc(C)cc32)ccc1O [VI-5, (Z)-N′-(5,7-Dimethyl-2-oxoindolin-3-ylidene)-4-hydroxy-3-methoxybenzohydrazide] | 
1.12 | 1.8 × 10^5 M^–1 | 1.141 |  | COc1cc(C(=O)N/N=C2\C(=O)Nc3cc(Cl)ccc32)ccc1O [VI-4, (Z)-N′-(6-Chloro-2-oxoindolin-3-ylidene)-4-hydroxy-3-methoxybenzohydrazide] | 
0.725 | 3.7 × 10^5 M^–1 | 1.145 | decreased considerably | COc1cc(C(=O)N/N=C2\C(=O)Nc3ccc(C)cc32)ccc1O [VI-2, (Z)-4-Hydroxy-3-methoxy-N′-(5-methyl-2-oxoindolin-3-ylidene)benzohydrazide] | 
1.57 | 1.4 × 10^5 M^–1 | 1.135 |  | COc1cc(C(=O)N/N=C2\C(=O)Nc3ccc(Cl)cc32)ccc1O [VI-6, (Z)-N′-(5-Chloro-2-oxoindolin-3-ylidene)-4-hydroxy-3-methoxybenzohydrazide] | 
0.0444 | 3.8 × 10^5 M^–1 | 1.367 | decreased considerably | COc1ccc2c(c1)/C(=N/NC(=O)c1ccc(O)c(OC)c1)C(=O)N2 [VI-3, (Z)-4-Hydroxy-3-methoxy-N′-(5-methoxy-2-oxoindolin-3-ylidene)benzohydrazide] | 
 | 1.4 × 10^5 M^–1 | 1.015 |  | (Z)-N′-(6-Fluoro-2-oxoindolin-3-ylidene)-4-hydroxy-3-methoxybenzohydrazide [VI-11] | Ka (binding constant) (MARK4 [1]; fluorescence quenching, modified Stern-Volmer, excitation 280 nm): 1.56 × 10^5 M^–1
0.735 | 1.8 × 10^5 M^–1 | 1.199 |  | COc1cc(C(=O)N/N=C2\C(=O)Nc3cc(F)ccc32)ccc1O [VI-14, (Z)-N′-(6-Fluoro-2-oxoindolin-3-ylidene)-4-hydroxy-3-methoxybenzohydrazide] | 
12.7 | 0.8 × 10^5 M^–1 | 1.006 |  | COc1cc(C(=O)N/N=C2\C(=O)Nc3cc(Cl)c(F)cc32)ccc1O [VI-10, (Z)-N′-(6-Chloro-5-fluoro-2-oxoindolin-3-ylidene)-4-hydroxy-3-methoxybenzohydrazide] | 
76.3 | 0.6 × 10^5 M^–1 | 0.8606 |  | COc1cc(C(=O)N/N=C2\C(=O)Nc3c2cccc3[N+](=O)[O-])ccc1O [VI-8, (Z)-4-Hydroxy-3-methoxy-N′-(7-nitro-2-oxoindolin-3-ylidene)benzohydrazide] | 
0.179 | 3.9 × 10^5 M^–1 | 1.241 |  | COc1cc(C(=O)N/N=C2\C(=O)Nc3ccccc32)ccc1O [VI-1, (Z)-4-Hydroxy-3-methoxy-N′-(2-oxoindolin-3-ylidene)benzohydrazide] | 
3.01 | 1.7 × 10^5 M^–1 | 1.067 |  | COc1cc(C(=O)N/N=C2\C(=O)Nc3ccc(Br)cc32)ccc1O [VI-7, (Z)-N′-(5-Bromo-2-oxoindolin-3-ylidene)-4-hydroxy-3-methoxybenzohydrazide] | 
